Laboratory results: ChEMBL document CHEMBL1138269, “Antimicrobial lexitropsins containing amide, amidine, and alkene linking groups” (J Med Chem, 2007)
Converted amounts (≈) assume the structure as drawn.

Columns and labels:
Type in all cases: functional
Staphylococcus aureus [1] = test: Antibacterial activity against methicillin-resistant Staphylococcus aureus clinical isolate 5
In short: (§1)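 Broth microdilution MIC against clinical S. aureus isolates (incl. MRSA), run per NCCLS guidelines in 96-well plates. Test sample dissolved in sterile water to a 200 µg mL-1 working concentration, then doubling dilutions in Mueller-Hinton broth. Incubated at 37 °C, growth read visually plus resazurin indicator. MIC reported in µg/mL.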

Enterococcus faecalis = test: Antibacterial activity against Streptococcus faecalis NCTC 775; conditions: Enterococcus faecalis, NCTC 775; read-out: MIC
In short: (§2)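 Broth microdilution in Mueller-Hinton broth. Samples were dissolved in sterile water to 200 µg mL-1 as the working solution and doubling dilutions were made across rows. Plates were incubated at 37 °C and inspected visually, with resazurin added as growth indicator. MIC reported in µg mL-1.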

Candida albicans = test: Antifungal activity against Candida albicans NCPF 3179; conditions: Candida albicans; read-out: MIC
In short: (§3)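 Antifungal microdilution in Sabouraud broth. Test sample at 200 µg mL-1 working solution in sterile water was serially doubled down successive rows. Incubation was at 25 °C, followed by visual growth check and addition of resazurin indicator. Read-out is MIC in µg mL-1.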

Staphylococcus aureus [2] = test: Antibacterial activity against methicillin-resistant Staphylococcus aureus clinical isolate 1; in short: as §1
Staphylococcus aureus [3] = test: Antibacterial activity against methicillin-sensitive Staphylococcus aureus NCTC 6571; conditions: Staphylococcus aureus, NCTC 6571; read-out: MIC; in short: as §2
[4] = system: Mycolicibacterium fortuitum; test: Antibacterial activity against Mycobacterium fortuitum NCTC 10394; in short: as §2
Staphylococcus aureus [5] = test: Antibacterial activity against methicillin-resistant Staphylococcus aureus clinical isolate 4; in short: as §1
Staphylococcus aureus [6] = test: Antibacterial activity against methicillin-resistant Staphylococcus aureus clinical isolate 2; in short: as §1
Aspergillus niger = test: Antifungal activity against Aspergillus niger IMI 149007; in short: as §3
Staphylococcus aureus [7] = test: Antibacterial activity against methicillin-resistant Staphylococcus aureus clinical isolate 3; in short: as §1

## CN(C)CCCNC(=O)c1cc(NC(=O)c2cc(NC(=O)c3ccc(/C=C/c4cnc5ccccc5c4)cc3)cn2C)cn1C
Staphylococcus aureus [1]
  MIC: 25 µg/mL (≈ 41.4 µM)
Enterococcus faecalis
  MIC: 13 µg/mL (≈ 21.5 µM)
Candida albicans
  MIC: > 50 µg/mL
Staphylococcus aureus [2]
  MIC: 25 µg/mL (≈ 41.4 µM)
Staphylococcus aureus [3]
  MIC: 32 µg/mL (≈ 53 µM)
[4]
  MIC: > 50 µg/mL
Staphylococcus aureus [5]
  MIC: 25 µg/mL (≈ 41.4 µM)
Staphylococcus aureus [6]
  MIC: 25 µg/mL (≈ 41.4 µM)
Aspergillus niger
  MIC: > 50 µg/mL
Staphylococcus aureus [7]
  MIC: 25 µg/mL (≈ 41.4 µM)

## CC(=N)Nc1cc(C(=O)Nc2cc(C(=O)Nc3nc(C(=O)NCCN4CCOCC4)c(C(C)C)s3)n(C)c2)n(C)c1
Staphylococcus aureus [1]
  MIC: > 64 µg/mL
Enterococcus faecalis
  MIC: > 50 µg/mL
Candida albicans
  MIC: > 50 µg/mL
Staphylococcus aureus [2]
  MIC: 64 µg/mL (≈ 110 µM)
Staphylococcus aureus [3]
  MIC: > 50 µg/mL
[4]
  MIC: > 50 µg/mL
Staphylococcus aureus [5]
  MIC: > 64 µg/mL
Staphylococcus aureus [6]
  MIC: > 64 µg/mL
Aspergillus niger
  MIC: > 50 µg/mL
Staphylococcus aureus [7]
  MIC: > 64 µg/mL

## COc1cccc(C(=N)Nc2cc(C(=O)Nc3cc(C(=O)Nc4nc(C(=O)NCCN5CCOCC5)c(C(C)C)s4)n(C)c3)n(C)c2)c1
Staphylococcus aureus [1]
  MIC: 32 µg/mL (≈ 47.4 µM)
Enterococcus faecalis
  MIC: > 50 µg/mL
Candida albicans
  MIC: > 50 µg/mL
Staphylococcus aureus [2]
  MIC: 16 µg/mL (≈ 23.7 µM)
Staphylococcus aureus [3]
  MIC: > 50 µg/mL
[4]
  MIC: > 50 µg/mL
Staphylococcus aureus [5]
  MIC: 32 µg/mL (≈ 47.4 µM)
Staphylococcus aureus [6]
  MIC: 64 µg/mL (≈ 94.7 µM)
Aspergillus niger
  MIC: > 50 µg/mL
Staphylococcus aureus [7]
  MIC: 32 µg/mL (≈ 47.4 µM)

## CC(C)CCn1cc(NC(=O)c2cc(NC(=O)c3cccc(Cl)c3)cn2C)cc1C(=O)Nc1cc(C(=O)NCCCN(C)C)n(C)c1
Staphylococcus aureus [1]
  MIC: 16 µg/mL (≈ 24.1 µM)
Enterococcus faecalis
  MIC: 6 µg/mL (≈ 9.05 µM)
Candida albicans
  MIC: > 50 µg/mL
Staphylococcus aureus [2]
  MIC: 16 µg/mL (≈ 24.1 µM)
Staphylococcus aureus [3]
  MIC: 13 µg/mL (≈ 19.6 µM)
[4]
  MIC: > 50 µg/mL
Staphylococcus aureus [5]
  MIC: 16 µg/mL (≈ 24.1 µM)
Staphylococcus aureus [6]
  MIC: 16 µg/mL (≈ 24.1 µM)
Aspergillus niger
  MIC: > 50 µg/mL
Staphylococcus aureus [7]
  MIC: 16 µg/mL (≈ 24.1 µM)

## COc1cccc(C(=N)Nc2cc(C(=O)Nc3cc(C(=O)Nc4cc(C(=O)NCCCN5CCOCC5)n(C)c4)n(C)c3)n(C)c2)c1
Staphylococcus aureus [1]
  MIC: > 64 µg/mL
Enterococcus faecalis
  MIC: > 50 µg/mL
Candida albicans
  MIC: > 50 µg/mL
Staphylococcus aureus [2]
  MIC: > 64 µg/mL
Staphylococcus aureus [3]
  MIC: > 50 µg/mL
[4]
  MIC: > 50 µg/mL
Staphylococcus aureus [5]
  MIC: > 64 µg/mL
Staphylococcus aureus [6]
  MIC: > 64 µg/mL
Aspergillus niger
  MIC: > 50 µg/mL
Staphylococcus aureus [7]
  MIC: > 64 µg/mL

## CN(C)CCCNC(=O)c1cc(NC(=O)c2cc(NC(=O)c3cc(NC(=N)c4ccc5ccccc5n4)cn3C)cn2C)cn1C
Staphylococcus aureus [1]
  MIC: > 64 µg/mL
Enterococcus faecalis
  MIC: 50 µg/mL (≈ 80.3 µM)
Candida albicans
  MIC: 50 µg/mL (≈ 80.3 µM)
Staphylococcus aureus [2]
  MIC: > 64 µg/mL
Staphylococcus aureus [3]
  MIC: > 50 µg/mL
[4]
  MIC: > 50 µg/mL
Staphylococcus aureus [5]
  MIC: > 64 µg/mL
Staphylococcus aureus [6]
  MIC: > 64 µg/mL
Aspergillus niger
  MIC: 50 µg/mL (≈ 80.3 µM)
Staphylococcus aureus [7]
  MIC: > 64 µg/mL

## Cn1cc(NC(=O)c2cc(NC(=O)c3ccc(/C=C/c4cccnc4)cc3)cn2C)cc1C(=O)NCCN1CCOCC1
Staphylococcus aureus [1]
  MIC: 1 µg/mL (≈ 1.72 µM)
Enterococcus faecalis
  MIC: 35 µg/mL (≈ 60.2 µM)
Candida albicans
  MIC: > 50 µg/mL
Staphylococcus aureus [2]
  MIC: 2 µg/mL (≈ 3.44 µM)
Staphylococcus aureus [3]
  MIC: 35 µg/mL (≈ 60.2 µM)
[4]
  MIC: > 50 µg/mL
Staphylococcus aureus [5]
  MIC: 8 µg/mL (≈ 13.8 µM)
Staphylococcus aureus [6]
  MIC: 8 µg/mL (≈ 13.8 µM)
Aspergillus niger
  MIC: > 50 µg/mL
Staphylococcus aureus [7]
  MIC: 4 µg/mL (≈ 6.88 µM)

## CC(C)CCn1cc(NC(=O)c2cc(NC(=O)c3ccc4c(c3)OCO4)cn2C)cc1C(=O)Nc1cc(C(=O)NCCCN(C)C)n(C)c1
Staphylococcus aureus [1]
  MIC: 16 µg/mL (≈ 23.8 µM)
Enterococcus faecalis
  MIC: > 50 µg/mL
Candida albicans
  MIC: > 50 µg/mL
Staphylococcus aureus [2]
  MIC: 8 µg/mL (≈ 11.9 µM)
Staphylococcus aureus [3]
  MIC: 50 µg/mL (≈ 74.3 µM)
[4]
  MIC: > 50 µg/mL
Staphylococcus aureus [5]
  MIC: 16 µg/mL (≈ 23.8 µM)
Staphylococcus aureus [6]
  MIC: 16 µg/mL (≈ 23.8 µM)
Aspergillus niger
  MIC: > 50 µg/mL
Staphylococcus aureus [7]
  MIC: 16 µg/mL (≈ 23.8 µM)

## Cn1cc(NC(=O)c2cc(NC(=O)c3cc(/C=C/c4ccc5ccccc5n4)cn3C)cn2C)cc1C(=O)NCCN1CCOCC1
Staphylococcus aureus [1]
  MIC: 16 µg/mL (≈ 25.2 µM)
Enterococcus faecalis
  MIC: 13 µg/mL (≈ 20.5 µM)
Candida albicans
  MIC: > 50 µg/mL
Staphylococcus aureus [2]
  MIC: 4 µg/mL (≈ 6.3 µM)
Staphylococcus aureus [3]
  MIC: 13 µg/mL (≈ 20.5 µM)
[4]
  MIC: > 50 µg/mL
Staphylococcus aureus [5]
  MIC: 32 µg/mL (≈ 50.4 µM)
Staphylococcus aureus [6]
  MIC: 64 µg/mL (≈ 101 µM)
Aspergillus niger
  MIC: > 50 µg/mL
Staphylococcus aureus [7]
  MIC: 64 µg/mL (≈ 101 µM)

## CC(C)c1sc(NC(=O)c2cc(NC(=O)c3cc(NC=O)cn3C)cn2C)nc1C(=O)NCCN1CCOCC1
Staphylococcus aureus [1]
  MIC: 64 µg/mL (≈ 112 µM)
Enterococcus faecalis
  MIC: 25 µg/mL (≈ 43.8 µM)
Candida albicans
  MIC: > 50 µg/mL
Staphylococcus aureus [2]
  MIC: 32 µg/mL (≈ 56.1 µM)
Staphylococcus aureus [3]
  MIC: 13 µg/mL (≈ 22.8 µM)
[4]
  MIC: > 50 µg/mL
Staphylococcus aureus [5]
  MIC: 64 µg/mL (≈ 112 µM)
Staphylococcus aureus [6]
  MIC: > 64 µg/mL
Aspergillus niger
  MIC: > 50 µg/mL
Staphylococcus aureus [7]
  MIC: 64 µg/mL (≈ 112 µM)

## CC(C)CCc1sc(NC(=O)c2cc3ccccc3cn2)nc1C(=O)Nc1cc(C(=O)NCCCN(C)C)n(C)c1
Staphylococcus aureus [1]
  MIC: 32 µg/mL (≈ 55.6 µM)
Enterococcus faecalis
  MIC: > 50 µg/mL
Candida albicans
  MIC: > 50 µg/mL
Staphylococcus aureus [2]
  MIC: 32 µg/mL (≈ 55.6 µM)
Staphylococcus aureus [3]
  MIC: > 50 µg/mL
[4]
  MIC: > 50 µg/mL
Staphylococcus aureus [5]
  MIC: 32 µg/mL (≈ 55.6 µM)
Staphylococcus aureus [6]
  MIC: 32 µg/mL (≈ 55.6 µM)
Aspergillus niger
  MIC: > 50 µg/mL
Staphylococcus aureus [7]
  MIC: 32 µg/mL (≈ 55.6 µM)

## COc1cccc(/C=C/c2ccc(C(=O)Nc3cc(C(=O)Nc4nc(C(=O)NCCCN(C)C)c(CCC(C)C)s4)n(C)c3)cc2)c1
Staphylococcus aureus [1]
  MIC: 8 µg/mL (≈ 12.2 µM)
Enterococcus faecalis
  MIC: > 50 µg/mL
Candida albicans
  MIC: > 50 µg/mL
Staphylococcus aureus [2]
  MIC: 8 µg/mL (≈ 12.2 µM)
Staphylococcus aureus [3]
  MIC: > 50 µg/mL
[4]
  MIC: > 50 µg/mL
Staphylococcus aureus [5]
  MIC: 8 µg/mL (≈ 12.2 µM)
Staphylococcus aureus [6]
  MIC: 8 µg/mL (≈ 12.2 µM)
Aspergillus niger
  MIC: > 50 µg/mL
Staphylococcus aureus [7]
  MIC: 8 µg/mL (≈ 12.2 µM)
